The source of these data is ChEMBL document CHEMBL2021912, “Synthesis, cytotoxicity and apoptosis of cyclotriphosphazene compounds as anti-cancer agents” (Eur J Med Chem, 2012).

Calls of active or inactive are those of the source. The rule behind the calls is not given here.

One series concerns Staphylococcus aureus. Description: Antibacterial activity against Staphylococcus aureus ATCC 25923 after 18 to 24 hrs by broth microdilution method. The class given is functional. Conditions: read-out: ID50 (the source's name). For orientation: In broth dilution the organism is exposed to a series of concentrations in liquid medium.
Another series has as its system Escherichia coli. Description: Antibacterial activity against Escherichia coli ATCC 35218 after 18 to 24 hrs by broth microdilution method. It is filed as functional. Conditions: read-out: ID50 (the source's name).
The next series relates to Vero. Description: (§1) Cytotoxicity against african green monkey Vero cells after 24 hrs at 37 degC by MTT assay. The class given is cell-based. Conditions: chlorocebus sabaeus, vero, 24 h. In short, it runs like this:
(§2)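 Vero and HT-29 grown in DMEM/10% FBS, Hep2 in EMEM/10% FBS; seeded at 2 × 10^4 (Vero, Hep2) or 3 × 10^4 (HT-29) cells/mL; exposed 24 h to 0.2–50 µg/mL compound, final DMSO 1%; MTT 1 mg/mL 2 h at 37 °C, formazan in DMSO, OD 540 nm; % of DMSO control; ID50 by probit; triplicate wells, three repeats.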

Series [1] relates to HT-29. The experiment in a line: Cytotoxicity against human HT-29 cells after 24 hrs at 37 degC by MTT assay. The class given is functional. Conditions: for IC50: HT-29, 24 h, read-out: ID50 (the source's name). In short, it runs like this: as §2
A general note: Formazan colour is commonly taken as a measure of viable cells.

The subject of series [2] is HEp-2. The experiment in a line: Cytotoxicity against human Hep2 cells after 24 hrs at 37 degC by MTT assay. It is filed as functional. Conditions: for IC50: HEp-2, 24 h, read-out: ID50 (the source's name). In short, it runs like this:
as §2

The next series concerns Candida albicans. The experiment in a line: Antifungal activity against Candida albicans ATCC 10231 after 48 hrs by broth microdilution method. Conditions: ATCC 10231, 48 h, read-out: ID50 (the source's name). It is filed as functional.
Another series relates to Pseudomonas aeruginosa. Description: Antibacterial activity against Pseudomonas aeruginosa ATCC 27853 after 18 to 24 hrs by broth microdilution method. The class given is functional. Conditions: read-out: ID50 (the source's name).
Series [3] relates to HEp-2. The experiment in a line: Induction of apoptosis in human Hep2 cells assessed as necrotic cells level after 24 hrs by annexin V-FITC and propidium iodide staining based flow cytometry. It is filed as functional. The essentials: (§3)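 Hep2 seeded at 2-3 × 10^6 per flask, treated 24 h at several concentrations; cisplatin 200 µM positive control; cells in HEPES pH 7.4/NaCl/CaCl2 buffer stained with annexin V-FITC 100 ng/mL and PI 0.1 µg/mL, 15 min room temperature, dark; flow cytometry quadrants; three experiments in duplicate.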
On the technique in general: In flow cytometry, cells or beads pass a laser one at a time.

A short description of series [4]: as §1. It is filed as cell-based. Conditions: chlorocebus sabaeus, Vero cells; read-out: ID50. In short, it runs like this: as §2
In series [5] the test system is HEp-2. The experiment in a line: Induction of apoptosis in human Hep2 cells assessed as early apoptotic cells level after 24 hrs by annexin V-FITC and propidium iodide staining based flow cytometry. It is filed as functional. The essentials: as §3
Series [6] relates to HEp-2. The experiment in a line: Induction of apoptosis in human Hep2 cells assessed as late apoptotic cells level after 24 hrs by annexin V-FITC and propidium iodide staining based flow cytometry. The class given is functional. The essentials: as §3
Series [7] deals with HEp-2. The experiment in a line: Induction of apoptosis in human Hep2 cells assessed as viable cell level after 24 hrs by annexin V-FITC and propidium iodide staining based flow cytometry. The class given is functional. In short, it runs like this: as §3
In series [8] the test system is HT-29. The experiment in a line: Induction of apoptosis in human HT-29 cells assessed as necrotic cells level after 24 hrs by annexin V-FITC and propidium iodide staining based flow cytometry. It is filed as functional. In short, it runs like this:
(§4)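 HT-29 seeded at 2-3 × 10^6 per flask in 10% FBS-DMEM, treated 24 h at several concentrations; etoposide (12.5–50 µg/mL) positive control; cells in HEPES pH 7.4/NaCl/CaCl2 buffer stained with annexin V-FITC 100 ng/mL and PI 0.1 µg/mL, 15 min room temperature, dark; flow cytometry quadrants; three experiments in duplicate.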

Series [9] deals with HT-29. The experiment in a line: Induction of apoptosis in human HT-29 cells assessed as viable cell level after 24 hrs by annexin V-FITC and propidium iodide staining based flow cytometry. It is filed as functional. In short, it runs like this: as §4
Series [10] deals with HT-29. Description: Induction of apoptosis in human HT-29 cells assessed as early apoptotic cells level after 24 hrs by annexin V-FITC and propidium iodide staining based flow cytometry. The class given is functional. In short, it runs like this: as §4
The test system of series [11] is HT-29. The experiment in a line: Induction of apoptosis in human HT-29 cells assessed as late apoptotic cells level after 24 hrs by annexin V-FITC and propidium iodide staining based flow cytometry. It is filed as functional. The essentials: as §4

In the case of `ClP1(Cl)=NP2(=NP(Nc3ccccc3)(Nc3ccccc3)=N1)NCCCN2CCCCN1CCCNP12=NP(Nc1ccccc1)(Nc1ccccc1)=NP(Cl)(Cl)=N2` (stereo unspecified), the IC50 with Staphylococcus aureus, in the series with Escherichia coli, with Candida albicans and with Pseudomonas aeruginosa was greater than 250 µg/mL throughout. Besides, the ID50 entry with Vero is listed as “Non-toxic”. In addition, the ID50 entry with HT-29 [1] and with HEp-2 [2] was “inactive” each time.

Take `CC1(C)COP2(=NP34=NP5(=N2)NCCCN5CCCCN3CCCN4)OC1` (stereo unspecified): the IC50 with Staphylococcus aureus was greater than 250 µg/mL; in the series on Escherichia coli, greater than 250 µg/mL; in the series with HEp-2 [2] it was 3230 nM; with Candida albicans, greater than 250 µg/mL; with Pseudomonas aeruginosa it was greater than 250 µg/mL. Besides, the Activity is reported as 0% with HEp-2 [3], 77.29% in the series on HEp-2 [5], 3.32% in the series on HEp-2 [6] and 19.39% with HEp-2 [7]. Moreover, in series [4], the CC50 at 24 h is 5880 nM. In the series on HT-29 [1], the ID50 entry was “inactive”.

For `FC1(F)COP2(Cl)=NP(Cl)(=NP3(=N2)NCCCN3CCCCN2CCCNP23=NP2(Cl)=NP(Cl)(=N3)OCC(F)(F)C(F)(F)CO2)OCC1(F)F` (stereo unspecified), the IC50 is greater than 250 µg/mL in the series with Staphylococcus aureus; greater than 250 µg/mL in the series with Escherichia coli; 2630 nM in the series on HEp-2 [2]; greater than 250 µg/mL with Candida albicans; greater than 250 µg/mL in the series on Pseudomonas aeruginosa. Further, the CC50 at 24 h in series [4] was found to be 1610 nM. Besides, the ID50 entry in the series on HT-29 [1] was “inactive”.

For `ClP1(Cl)=NP2(=NP(Sc3ccccc3)(Sc3ccccc3)=N1)NCCCN2CCCCN1CCCNP12=NP(Sc1ccccc1)(Sc1ccccc1)=NP(Cl)(Cl)=N2` (stereo unspecified), the IC50 in the series with Staphylococcus aureus is greater than 250 µg/mL; in the series with Escherichia coli it was greater than 250 µg/mL; with HT-29 [1], 1960 nM; in the series with Candida albicans, greater than 250 µg/mL; in the series on Pseudomonas aeruginosa, greater than 250 µg/mL. In addition, the CC50 at 24 h in series [4] was 3350 nM. Moreover, the ID50 result in the series on HEp-2 [2] is “inactive”.

As to `c1ccc(NP2(Nc3ccccc3)=NP34=NP5(=N2)NCCCN5CCCCN3CCCN4)cc1` (stereo unspecified), the IC50 in the series with Staphylococcus aureus was greater than 250 µg/mL; with Escherichia coli it was greater than 250 µg/mL; in the series with HT-29 [1], 4580 nM; with Candida albicans, greater than 250 µg/mL; with Pseudomonas aeruginosa, greater than 250 µg/mL. Also, in series [4], the CC50 at 24 h turned out to be 6550 nM. For the same compound, the Activity in the series with HT-29 [8] is recorded as 1.35%; in the series with HT-29 [9], 18.2%; in the series with HT-29 [10] it was 80.1%; in the series on HT-29 [11], 0.35%. Also, the ID50 entry with HEp-2 [2] is “inactive”.

Consider `CC1(C)COP2(=NP(Cl)(Cl)=NP3(=N2)NCCCN3CCCCN2CCCNP23=NP2(=NP(Cl)(Cl)=N3)OCC(C)(C)CO2)OC1` (stereo unspecified), for which the IC50 with Staphylococcus aureus is greater than 250 µg/mL; in the series with Escherichia coli, greater than 250 µg/mL; with HT-29 [1], 2750 nM; in the series on Candida albicans, greater than 250 µg/mL; in the series with Pseudomonas aeruginosa, greater than 250 µg/mL. Moreover, the CC50 at 24 h in series [4] was 2650 nM. The Activity with HT-29 [8] is given as 1.41%; in the series with HT-29 [9] it was 32.84%; with HT-29 [10], 63.78%; with HT-29 [11], 1.97%. For the same compound, the ID50 result in the series on HEp-2 [2] is “inactive”.

In the case of `FC1(F)COP2(=NP(Cl)(Cl)=NP3(=N2)NCCCN3CCCCN2CCCNP23=NP(Cl)(Cl)=NP2(=N3)OCC(F)(F)C(F)(F)CO2)OCC1(F)F` (stereo unspecified), the IC50 was greater than 250 µg/mL in the series with Staphylococcus aureus; greater than 250 µg/mL in the series on Escherichia coli; 2330 nM with HT-29 [1]; greater than 250 µg/mL in the series with Candida albicans; greater than 250 µg/mL in the series with Pseudomonas aeruginosa. In series [4], the CC50 at 24 h turned out to be 1310 nM. The Activity with HT-29 [8] is recorded as 0.8%; with HT-29 [9] it was 17.25%; with HT-29 [10] it was 81.42%; in the series on HT-29 [11] it was 0.53%. The ID50 entry in the series with HEp-2 [2] is “inactive”.

In the case of `FC1(F)COP2(=NP34=NP5(=N2)NCCCN5CCCCN3CCCN4)OCC1(F)F` (stereo unspecified), the IC50 was greater than 250 µg/mL in the series with Staphylococcus aureus; greater than 250 µg/mL with Escherichia coli; 3390 nM with HEp-2 [2]; greater than 250 µg/mL with Candida albicans; greater than 250 µg/mL with Pseudomonas aeruginosa. For the same compound, the Activity turned out to be 1.1% with HEp-2 [3], 60.78% in the series on HEp-2 [5], 5.34% in the series on HEp-2 [6] and 32.78% in the series on HEp-2 [7]. In [4], the CC50 at 24 h worked out at 5410 nM. Moreover, the ID50 result in the series with HT-29 [1] was “inactive”.
